Data published in ChEMBL document CHEMBL3124905, “Isothiocoumarin-3-carboxylic acid derivatives: synthesis, anticancer and antitrypanosomal activity evaluation” (Eur J Med Chem, 2014).

Experiments:
[1] = Growth inhibition of human UO31 cells after 48 hrs by SRB assay; type: functional; details: UO-31, 48 h
Procedure, shortened: (§1)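 NCI ~60-cell-line five-dose screen. Cells were preincubated 24-48 h, then given compound at 10-fold dilutions from 10^-4 to 10^-8 M with 48 h continuous exposure. SRB protein stain was read by absorbance at time zero, in untreated control and with drug. GI50 was derived from [(Ti-Tz)/(C-Tz)]x100=50, TGI from Ti=Tz, and LC50 from [(Ti-Tz)/Tz]x100=-50.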

OVCAR-3 [2] = experiment: Growth inhibition of human OVCAR3 cells after 48 hrs by SRB assay; type: functional; details: OVCAR-3, 48 h
Procedure, shortened: (§2)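 NCI five-dose assay against the ~60-cell-line panel (nine cancer types). Tenfold dilutions from 10−4 to 10−8 M were used with continuous 48-h exposure and SRB absorbance readout. Percent growth was computed from time-zero, control and treated absorbances. GI50 is the concentration giving 50% lower net protein increase than controls. Values not reached are reported as beyond the tested range.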

[3] = Growth inhibition of human Hs 578T cells after 48 hrs by SRB assay; type: functional; procedure, shortened: as §2
[4] = Growth inhibition of human SF539 cells at 10 uM after 48 hrs by SRB assay; values are per cent of control; details: SF-539, 48 h
SR = experiment: Growth inhibition of human SR cells after 48 hrs by SRB assay; type: functional; procedure, shortened: as §1
OVCAR-3 [5] = experiment: Growth inhibition of human OVCAR3 cells at 10 uM after 48 hrs by SRB assay; values are per cent of control; details: OVCAR-3, 48 h
[6] = Growth inhibition of human UO31 cells at 10 uM after 48 hrs by SRB assay; values are per cent of control; details: UO-31, 48 h
CAKI-1 [7] = experiment: Growth inhibition of human CAKI-1 cells at 10 uM after 48 hrs by SRB assay; values are per cent of control; details: CAKI-1, 48 h
A549 = experiment: Growth inhibition of human A549/ATCC cells at 10 uM after 48 hrs by SRB assay; values are per cent of control; details: A549, 48 h
ACHN = experiment: Growth inhibition of human ACHN cells after 48 hrs by SRB assay; type: functional; procedure, shortened: as §2
NCI-H322M = experiment: Growth inhibition of human NCI-H322M cells after 48 hrs by SRB assay; type: functional; procedure, shortened: as §2
SNB-75 [8] = experiment: Growth inhibition of human SNB75 cells at 10 uM after 48 hrs by SRB assay; values are per cent of control; details: SNB-75, 48 h
U-251 = experiment: Growth inhibition of human U251 cells after 48 hrs by SRB assay; type: functional; details: U-251, 48 h; procedure, shortened: as §1
[9] = test system: Trypanosoma brucei brucei; experiment: Antitrypanosomal activity against bloodstream form of Trypanosoma brucei brucei strain 90-13 assessed as inhibition of parasite growth at 1 ug/ml after 72 hrs by resazurin reduction test; type: functional; details: strain 90-13, 72 h
Procedure, shortened: (§3)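 Trypanosoma brucei brucei 90-13 bloodstream forms, grown in HMI9 with 10% FCS at 37 °C under 5% CO2. Log-phase parasites were seeded at 10^5 cells/mL with or without inhibitor, with stocks prepared in DMSO. After 72 h, resazurin was added and fluorescence was read at 530/590 nm after a further 4 h. Percent growth inhibition was calculated versus drug-free parasites, with DMSO as control.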

Malme-3M = experiment: Growth inhibition of human MALME-3M cells after 48 hrs by SRB assay; type: functional; procedure, shortened: as §2
[10] = Acute toxicity in ip dosed white mouse; type: organism-based; details: in vivo
Procedure, shortened: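 White male mice, 23-25 g, dosed intraperitoneally with compound dissolved in 0.9% NaCl saline plus 1-2 drops Polysorbate 80 (Tween-80). Solutions prepared immediately before use. Doses ranged 100-1000 mg/kg, testing 4 or 5 doses with 6 animals per dose. LD50 derived by the Litchfield-Wilcoxon method.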

[11] = Growth inhibition of human OVCAR4 cells after 48 hrs by SRB assay; type: functional; details: OVCAR-4, 48 h; procedure, shortened: as §2
TK-10 = experiment: Growth inhibition of human TK10 cells after 48 hrs by SRB assay; type: functional; details: TK-10, 48 h; procedure, shortened: as §1
[12] = test system: Trypanosoma brucei brucei; experiment: Antitrypanosomal activity against bloodstream form of Trypanosoma brucei brucei strain 90-13 assessed as inhibition of parasite growth at 10 ug/ml after 72 hrs by resazurin reduction test; type: functional; details: strain 90-13, 72 h; procedure, shortened: as §3
[13] = Growth inhibition of human HOP92 cells after 48 hrs by SRB assay; type: functional; details: HOP-92, 48 h; procedure, shortened: as §2
SNB-75 [14] = experiment: Growth inhibition of human SNB75 cells after 48 hrs by SRB assay; type: functional; details: SNB-75, 48 h; procedure, shortened: as §2
[15] = Growth inhibition of human SF539 cells after 48 hrs by SRB assay; type: functional; details: SF-539, 48 h; procedure, shortened: as §2
CAKI-1 [16] = experiment: Growth inhibition of human CAKI-1 cells after 48 hrs by SRB assay; type: functional; details: CAKI-1, 48 h; procedure, shortened: as §2

## COc1ccc2cc(C(=O)Nc3nc(-c4ccccc4)cs3)sc(=O)c2c1OC
[1]
  GI50: 1.95 µM
[1]; read-out: pTGI (converted)
  TGI: 3.09 µM
OVCAR-3 [2]
  GI50: 1.91 µM
OVCAR-3 [2]; read-out: pTGI (converted)
  TGI: 3.72 µM
[3]
  GI50: 2.63 µM
[3]; read-out: pTGI (converted)
  TGI: 4.37 µM
[4]
  growth percent at 10 µM: -48%
SR
  GI50: 2.75 µM
SR; read-out: pTGI (converted)
  TGI: > 100 µM
OVCAR-3 [5]
  growth percent at 10 µM: -67%
[6]
  growth percent at 10 µM: -65.5%
CAKI-1 [7]
  growth percent at 10 µM: -70.8%
A549
  growth percent at 10 µM: -50.8%
ACHN
  GI50: 2.04 µM
ACHN; read-out: pTGI (converted)
  TGI: > 100 µM
NCI-H322M; read-out: GI50
  GI50: 1.28 µM
NCI-H322M; read-out: pGI50 (converted)
  GI50: 1.29 µM
NCI-H322M; read-out: pTGI (converted)
  TGI: 5.62 µM
SNB-75 [8]
  growth percent at 10 µM: -43.8%
U-251
  GI50: 2 µM
U-251; read-out: pTGI (converted)
  TGI: 4.47 µM
[9]
  inhibition at 1 µg/mL: 28.6%
Malme-3M
  GI50: 1.95 µM
Malme-3M; read-out: pTGI (converted)
  TGI: 8.32 µM
[10]
  LD50: 515 mg/kg
[11]
  GI50: 1.86 µM
TK-10
  GI50: 2.09 µM
TK-10; read-out: pTGI (converted)
  TGI: 3.8 µM
[12]
  inhibition at 10 µg/mL: 11.3%
[13]
  GI50: 1.29 µM
[13]; read-out: pTGI (converted)
  TGI: 3.16 µM
SNB-75 [14]
  GI50: 1.58 µM
SNB-75 [14]; read-out: pTGI (converted)
  TGI: 3.55 µM
[15]
  GI50: 1.78 µM
[15]; read-out: pTGI (converted)
  TGI: 3.63 µM
CAKI-1 [16]
  GI50: 0.24 µM
CAKI-1 [16]; read-out: pTGI (converted)
  TGI: 1.78 µM
